Source: ChEMBL document CHEMBL4392827, “Tryptamine derivatives disarm colistin resistance in polymyxin-resistant gram-negative bacteria” (Bioorg Med Chem, 2019)

Legend:
Acinetobacter baumannii [1] = test: Potentiation of colistin-induced antimicrobial activity against colistin-resistant Acinetobacter baumannii ATCC 17978 expressing mcr1 gene assessed as fold reduction in colistin MIC at 60 uM after 18 hrs by broth microdilution assay; assay type: functional
In short: (§1)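 Checkerboard-style resensitization following adapted CLSI broth microdilution. Bacteria were grown 4–6 h in CAMHB and subcultured to 5×10^5 CFU/mL. Adjuvant was added from DMSO stock and held constant while colistin was serially diluted in the dosed subculture. Plates were incubated stationary at 37°C for 18 h, then MICs were read. Fold reduction was taken relative to the colistin MIC without adjuvant.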

Klebsiella pneumoniae [2] = test: Potentiation of colistin-induced antimicrobial activity against colistin-resistant Klebsiella pneumoniae B9 assessed as fold reduction in colistin MIC at 60 uM after 18 hrs by broth microdilution assay; assay type: functional; in short: as §1
Escherichia coli [3] = test: Potentiation of colistin-induced antimicrobial activity against colistin-resistant Escherichia coli ATCC 25922 expressing mcr1 gene assessed as fold reduction in colistin MIC at 60 uM after 18 hrs by broth microdilution assay; assay type: functional; in short: as §1
Acinetobacter baumannii [4] = test: Potentiation of colistin-induced antimicrobial activity against colistin-resistant Acinetobacter baumannii 4106 assessed as fold reduction in colistin MIC at 60 uM after 18 hrs by broth microdilution assay; assay type: functional; in short: as §1
Klebsiella pneumoniae [5] = test: Toxicity in Klebsiella pneumoniae B9 after 18 hrs by broth microdilution assay; assay type: organism-based
In short: (§2)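 Single-agent MIC per CLSI broth microdilution. Cells from a 4–6 h culture in cation-adjusted Mueller-Hinton broth adjusted to 5 ×10^5 CFU/mL. Compound (DMSO stock) added to 200 μM top concentration and twofold serially diluted six times, with an untreated control row. Plates sealed and incubated stationary at 37°C for 18 h before MIC read.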

Acinetobacter baumannii [6] = test: Toxicity in Acinetobacter baumannii 4106 after 18 hrs by broth microdilution assay; assay type: organism-based; conditions: in vitro; in short: as §2
Acinetobacter baumannii [7] = test: Toxicity in Acinetobacter baumannii ATCC 17978 expressing mcr1 gene after 18 hrs by broth microdilution assay; assay type: organism-based; in short: as §2
Escherichia coli [8] = test: Toxicity in Escherichia coli ATCC 25922 after 18 hrs by broth microdilution assay; assay type: organism-based; conditions: in vitro; in short: as §2
Acinetobacter baumannii [9] = test: Potentiation of colistin-induced antimicrobial activity against Acinetobacter baumannii ATCC 17978 assessed as fold reduction in colistin MIC at 60 uM after 18 hrs by broth microdilution assay; assay type: functional
In short: (§3)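 Bacteria grown 4–6 h in cation-adjusted Mueller-Hinton broth and diluted to 5 ×10^5 CFU/mL. Adjuvant from DMSO stock held at fixed 60 μM while colistin is twofold serially diluted in the same adjuvant-dosed broth. Plates sealed and kept stationary at 37°C for 18 h. Colistin MIC read and fold reduction taken relative to colistin alone.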

Acinetobacter baumannii [10] = test: Potentiation of colistin-induced antimicrobial activity against colistin-sensitive Acinetobacter baumannii 5075 assessed as fold reduction in colistin MIC at 60 uM after 18 hrs by broth microdilution assay; assay type: functional; in short: as §3
Klebsiella pneumoniae [11] = test: Potentiation of colistin-induced antimicrobial activity against colistin-resistant Klebsiella pneumoniae isolate A5 assessed as fold reduction in colistin MIC at 60 uM after 18 hrs by broth microdilution assay; assay type: functional; in short: as §1
Klebsiella pneumoniae [12] = test: Potentiation of colistin-induced antimicrobial activity against Klebsiella pneumoniae ATCC BAA-2146 expressing NDM1 gene assessed as fold reduction in colistin MIC at 60 uM after 18 hrs by broth microdilution assay; assay type: functional; in short: as §3
Acinetobacter baumannii [13] = test: Potentiation of colistin-induced antimicrobial activity against colistin-resistant Acinetobacter baumannii isolate 3942 assessed as fold reduction in colistin MIC at 60 uM after 18 hrs by broth microdilution assay; assay type: functional; in short: as §1
Klebsiella pneumoniae [14] = test: Potentiation of colistin-induced antimicrobial activity against colistin-resistant Klebsiella pneumoniae isolate C3 assessed as fold reduction in colistin MIC at 60 uM after 18 hrs by broth microdilution assay; assay type: functional; in short: as §1
Acinetobacter baumannii [15] = test: Potentiation of colistin-induced antimicrobial activity against colistin-resistant Acinetobacter baumannii isolate 3941 assessed as fold reduction in colistin MIC at 60 uM after 18 hrs by broth microdilution assay; assay type: functional; in short: as §1
Escherichia coli [16] = test: Potentiation of colistin-induced antimicrobial activity against Escherichia coli ATCC 25922 assessed as fold reduction in colistin MIC at 60 uM after 18 hrs by broth microdilution assay; assay type: functional; in short: as §3
Acinetobacter baumannii [17] = test: Potentiation of colistin-induced antimicrobial activity against colistin-resistant Acinetobacter baumannii isolate 4112 assessed as fold reduction in colistin MIC at 60 uM after 18 hrs by broth microdilution assay; assay type: functional; in short: as §1

Row | Compound | fold change (FC) (Acinetobacter baumannii [1]) | fold change (FC) (Klebsiella pneumoniae [2]) | fold change (FC) (Escherichia coli [3]) | fold change (FC) (Acinetobacter baumannii [4]) | other results
1 | O=C(NCCc1c[nH]c2ccccc12)c1cccs1 | 0 | 0 | 0 | 8 | –
2 | Cn1cccc1C(=O)NCCc1c[nH]c2ccccc12 | 0 | 0 | 0 | 2 | –
3 | O=C(NCCc1c[nH]c2ccc(O)cc12)c1cc(Br)c(Br)[nH]1 | 4 | 8 | 4 | 4 | MIC (Klebsiella pneumoniae [5]): > 200 µM; MIC (Acinetobacter baumannii [6]): > 200 µM; MIC (Acinetobacter baumannii [7]): > 200 µM; MIC (Escherichia coli [8]): > 200 µM
4 | O=C(NCCc1c[nH]c2ccccc12)c1cc(Br)c(Br)s1 | 16 | 512 | 2 | 32 | –
5 | O=C(NCCc1c[nH]c2ccccc12)c1cc(Br)c(Br)[nH]1 | 32 | 2048 | 8 | 512 | fold change (FC) (Acinetobacter baumannii [9]): 4; fold change (FC) (Acinetobacter baumannii [10]): 2; fold change (FC) (Klebsiella pneumoniae [11]): 256; fold change (FC) (Klebsiella pneumoniae [12]): 2; fold change (FC) (Acinetobacter baumannii [13]): 512; fold change (FC) (Klebsiella pneumoniae [14]): 1024; fold change (FC) (Acinetobacter baumannii [15]): 256; fold change (FC) (Escherichia coli [16]): 4; fold change (FC) (Acinetobacter baumannii [17]): 512
6 | Cn1c(C(=O)NCCc2c[nH]c3ccccc23)cc(Br)c1Br | 16 | 256 | 2 | 32 | –
7 | Cn1cc(CCNC(=O)c2cc(Br)c(Br)[nH]2)c2ccccc21 | 0 | 0 | 0 | 4 | MIC (Klebsiella pneumoniae [5]): > 200 µM; MIC (Acinetobacter baumannii [6]): > 200 µM; MIC (Acinetobacter baumannii [7]): > 200 µM; MIC (Escherichia coli [8]): > 200 µM
8 | O=C(NCCc1c[nH]c2ccccc12)c1cncc(Br)c1 | 0 | 8 | 0 | 4 | –
9 | O=C(NCCc1c[nH]c2ccccc12)c1ccccn1 | 0 | 0 | 0 | 8 | –
10 | CCCCn1c(C(=O)NCCc2c[nH]c3ccccc23)cc(Br)c1Br | 2 | 16 | 0 | 16 | –
11 | COc1ccc2[nH]cc(CCNC(=O)c3cc(Br)c(Br)[nH]3)c2c1 | 8 | 128 | 2 | 128 | MIC (Klebsiella pneumoniae [5]): > 200 µM; MIC (Acinetobacter baumannii [6]): > 200 µM; MIC (Acinetobacter baumannii [7]): > 200 µM; MIC (Escherichia coli [8]): > 200 µM
12 | O=C(NCc1c[nH]c2ccccc12)c1cc(I)c(I)[nH]1 | 0 | 0 | 0 | 0 | –
13 | O=C(NCCc1c[nH]c2ccccc12)c1ccc(Br)o1 | 2 | 64 | 0 | 16 | –
14 | O=C(NCCc1c[nH]c2ccccc12)c1ccc[nH]1 | 2 | 0 | 0 | 2 | –
15 | O=C(NCCc1c[nH]c2ccccc12)c1cc(Cl)c[nH]1 | 2 | 8 | 2 | 16 | –
16 | O=C(NCCc1c[nH]c2ccccc12)c1cc(I)c[nH]1 | 16 | 2048 | – | 64 | fold change (FC) (Acinetobacter baumannii [9]): 2; fold change (FC) (Acinetobacter baumannii [10]): 0; fold change (FC) (Klebsiella pneumoniae [11]): 32; fold change (FC) (Klebsiella pneumoniae [12]): 2; fold change (FC) (Acinetobacter baumannii [13]): 32; fold change (FC) (Klebsiella pneumoniae [14]): 128; fold change (FC) (Acinetobacter baumannii [15]): 64; fold change (FC) (Escherichia coli [16]): 2; fold change (FC) (Acinetobacter baumannii [17]): 32

Row | Compound | fold change (FC) (Acinetobacter baumannii [1]) | fold change (FC) (Klebsiella pneumoniae [2]) | fold change (FC) (Escherichia coli [3]) | fold change (FC) (Acinetobacter baumannii [4]) | other results
17 | O=C(NC1Cc2ccccc2C1)c1cc(Br)c(Br)[nH]1 | 0 | 0 | 0 | 8 | MIC (Klebsiella pneumoniae [5]): > 200 µM; MIC (Acinetobacter baumannii [6]): > 200 µM; MIC (Acinetobacter baumannii [7]): > 200 µM; MIC (Escherichia coli [8]): > 200 µM
18 | O=C(NCCc1cn(Cc2ccccc2)c2ccccc12)c1cc(Br)c(Br)[nH]1 | 0 | 0 | 0 | 0 | MIC (Klebsiella pneumoniae [5]): > 200 µM; MIC (Acinetobacter baumannii [6]): > 200 µM; MIC (Acinetobacter baumannii [7]): > 200 µM; MIC (Escherichia coli [8]): > 200 µM
19 | O=C(NCCc1c[nH]c2ccccc12)c1cccc(Br)n1 | – | 1024 | – | 16 | fold change (FC) (Acinetobacter baumannii [9]): 2; fold change (FC) (Acinetobacter baumannii [10]): 0; fold change (FC) (Klebsiella pneumoniae [11]): 0; fold change (FC) (Klebsiella pneumoniae [12]): 2; fold change (FC) (Acinetobacter baumannii [13]): 8; fold change (FC) (Klebsiella pneumoniae [14]): 512; fold change (FC) (Acinetobacter baumannii [15]): 8; fold change (FC) (Escherichia coli [16]): 2; fold change (FC) (Acinetobacter baumannii [17]): 8
20 | O=C(NCc1c[nH]c2ccccc12)c1cccc(Br)n1 | 0 | 32 | 0 | 32 | –
21 | O=C(NCCc1c[nH]c2ccccc12)c1ccc(Br)c(Br)n1 | 0 | 128 | 0 | 8 | –
22 | O=C(NCc1ccccc1)c1cc(Br)c(Br)[nH]1 | 0 | 2 | 0 | 2 | MIC (Klebsiella pneumoniae [5]): > 200 µM; MIC (Acinetobacter baumannii [6]): > 200 µM; MIC (Acinetobacter baumannii [7]): > 200 µM; MIC (Escherichia coli [8]): > 200 µM
23 | O=C(NCCc1c[nH]c2ccccc12)c1cc(Br)c(Br)n1Cc1ccccc1 | 2 | 16 | 0 | 8 | –
24 | O=C(NCCc1ccccn1)c1cc(Br)c(Br)[nH]1 | 0 | 2 | 0 | 0 | MIC (Klebsiella pneumoniae [5]): > 200 µM; MIC (Acinetobacter baumannii [6]): > 200 µM; MIC (Acinetobacter baumannii [7]): > 200 µM; MIC (Escherichia coli [8]): > 200 µM
25 | O=C(NCCc1c[nH]c2ccccc12)c1sccc1Br | 4 | 128 | 2 | 64 | –
26 | O=C(NCCc1c[nH]c2ccccc12)c1cc(Br)c[nH]1 | 16 | 128 | 2 | 64 | –
27 | O=C(NCCc1csc2ccccc12)c1cc(Br)c(Br)[nH]1 | 8 | 16 | 4 | 32 | MIC (Klebsiella pneumoniae [5]): > 200 µM; MIC (Acinetobacter baumannii [6]): > 200 µM; MIC (Acinetobacter baumannii [7]): > 200 µM; MIC (Escherichia coli [8]): > 200 µM
28 | O=C(NCCc1c[nH]c2ccccc12)c1cc(Br)c(Br)o1 | 16 | 512 | 2 | 64 | –
29 | O=C(NCCc1c[nH]cn1)c1cc(Br)c(Br)[nH]1 | 0 | 0 | 0 | 8 | MIC (Klebsiella pneumoniae [5]): > 200 µM; MIC (Acinetobacter baumannii [6]): > 200 µM; MIC (Acinetobacter baumannii [7]): > 200 µM; MIC (Escherichia coli [8]): > 200 µM
30 | Cn1cc(Br)cc1C(=O)NCCc1c[nH]c2ccccc12 | 4 | 4 | 2 | 32 | –
31 | O=C(NCCc1c[nH]c2ccccc12)c1cc(Cl)c(Cl)[nH]1 | 32 | 1024 | 8 | 256 | –
